Assay results from different studies.
Lines come from different studies, so protocols differ.
PPO3: PPO3 (Agaricus bisporus, UniProt C7FF04)
HTR2A: 5-hydroxytryptamine receptor 2A (HTR2A, Homo sapiens, UniProt P28223)

SMILES | target | assay | conditions | inhibition
COc1cc(/C=C/C(=O)O)ccc1OCc1cn(CC(=O)Nc2ccccc2[N+](=O)[O-])nn1 | PPO3 | enzyme activity, inhibitor | 40 µM | 11.5%
COc1cc2cc3c4c(cc(OC)c(OC)c4c2cc1OC)CCN3C | HTR2A | ligand displacement, radioligand | 10 µM | 10%
CN1CCC[C@H]1c1cccnc1 | Neuronal acetylcholine receptor; alpha4/beta2 (Rattus norvegicus, UniProt P09483+P12390) | ligand displacement, radioligand | 50 µM | 97.6%
COc1cc(/C=C/C(=O)O)ccc1OCc1cn(CC(=O)Nc2ccc([N+](=O)[O-])cc2C)nn1 | PPO3 | enzyme activity, inhibitor | 40 µM | 44.9%
COc1cc2c(cc1OC)-c1c(OC)c(OC)cc3c1[C@H](C2)N(C)CC3 | HTR2A | ligand displacement, radioligand | 10 µM | 65%
c1cncc([C@@H]2CCCN2)c1 | Kappa-type opioid receptor (OPRK1, Homo sapiens, UniProt P41145) | ligand displacement | 50 µM | -6.74%
CCOC(=O)Cc1c2c3c(cc(OC)c(OC)c3c3cc(OC)c(OC)cc13)CCN2C | HTR2A | ligand displacement, radioligand | 10 µM | 17%
COc1cc(/C=C/C(=O)O)ccc1OCc1cn(CC(=O)Nc2ccc(Cl)cc2Cl)nn1 | PPO3 | enzyme activity, inhibitor | 40 µM | 7.73%
CC(C)CC(=O)OC[C@H]1O[C@@](C#N)(c2ccc3c(N)ncnn23)[C@H](O)[C@@H]1O | Adenosine receptor A2a (ADORA2A, Homo sapiens, UniProt P29274) | cell-free assay | 20 µM | 13%
